Calls of active or inactive are those of the source. The rule behind the calls is not given here.
Columns and labels:
Staphylococcus aureus [1] = experiment: Antibacterial activity against Staphylococcus aureus ATCC 6538 P at below 625 ug/mL after 24 hrs by broth microdilution method; type: functional, organism-based
Method in brief: (§1)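 Broth microdilution in LAPTg medium (pH 6.8). Inoculum set to 0.5 McFarland (10⁸ CFU/mL), then diluted to 10⁵ CFU/mL and confirmed by plate counts. Added to 0.1 mL broth containing compound over 5000 to 156.2 µg/mL, with DMSO as solvent. Incubated 24 h at 37 °C. MIC taken as the lowest concentration with no visible growth.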

Staphylococcus aureus [2] = experiment: Antibacterial activity against Staphylococcus aureus F7 at below 625 ug/mL after 24 hrs by broth microdilution method; type: functional, organism-based; method in brief: as §1

Compound | Activity (Staphylococcus aureus [1]) | Activity (Staphylococcus aureus [2])
COC(=O)CC1=C(C(C)=O)CC(C)(C)C[C@H]2C[C@@]12C | inactive | inactive
C[C@@H]1OC(=O)C2=C1CC(C)(C)C[C@H]1C[C@@]21C | inactive | inactive
CC1(C)CC2=C(C(=O)O[C@]2(C)O)[C@]2(C)C[C@@H]2C1 | inactive | inactive
C[C@H]1C(=O)C=C2[C@H]1CC(C)(C)C[C@H]1C[C@@]21C | inactive | inactive
CC1(C)C[C@H]2C[C@@]2(C)C2=CC(=O)[C@@](C)(O)[C@@H]2C1 | inactive | inactive
CC1(C)C[C@H]2C[C@@]2(C)C2=CC(=O)[C@@]3(C)O[C@@]23C1 | inactive | inactive
Cc1oc(=O)cc2c1CC(C)(C)C[C@H]1C[C@@]21C | inactive | inactive
CC1(C)S[C@@H]2[C@H](NC(=O)Cc3ccccc3)C(=O)N2[C@H]1C(=O)O | Active | Active
CC1(C)C=C2C(=CC(=O)[C@@]2(C)O)[C@]2(C)C[C@@H]2C1 | inactive | inactive
